# Activity calls are given as the source filed them. Unless noted, no stated cut-off is given here; in the data, active means inhibition above about 30%; inactive means the rest.
# How the values were obtained:
# [1] = Her2 expression decrease, cell viability multiplex – SKBR3 breast tumor cells, AlphaScreen, ATP viability, primary screen (AID 461;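 active means Her2 level under about 52% in both replicate screens, with viability over 70% of control, limit read from the data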;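 on Her2 level: lower value means less Her2 protein in the cells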;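 on viability: percent of carrier control wells set as 100% viability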); conditions: SKBR3 Her2 protein level, 18-24 h, measured here: SKBR3 viability, ATP luminescence, at 10 µM
# [2] = target: Receptor tyrosine-protein kinase erbB-2 (Homo sapiens) (UniProt P04626); experiment: as above; conditions: 18-24 h, at 10 µM, stronger effect = lower value
# [3] = reduced viability of SK-BR-3 breast cancer cells – cell-based, 24 h, human, pilot screen (AID 572;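 active means viability at or below 10% of carrier control in both of two separate runs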;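 further: compound exposure lasted between 18 and 24 h rather than exactly 24 h; 100% = carrier-treated control wells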); conditions: SK-BR-3 viability, CellTiter-Glo luminescence, at 10 µM, stronger effect = lower value
# [4] = HUVEC growth inhibition – cell-based, human, primary screen (AID 575;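 active means viability at or below 30% in both replicate assays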;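 further: 100% = median of untreated cell wells with 0.1% DMSO on each plate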); conditions: HUVEC proliferation, CellTiter-Glo luminescence, 72 h; at 10 µM; stronger effect = lower value
# Method in brief: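 Assay system: primary human umbilical vein endothelial cells / Buffer or medium: endothelial basal medium with 2% FBS plus growth supplements / Compound dosing: one dose, 10 µM final, 0.1% DMSO / Timing: 72 h treatment at 37 °C / Signal: CTG luminescence / Benchmarks: 32 DMSO-only cell-control wells (high), 32 MePR drug-control wells (low) per plate / Plate: collagen-coated 384-well format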
# [5] = H69AR cell proliferation blockers – human, duplicate replicates, primary screen (AID 580;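 active means viability at or under a set limit in both replicates, limit being median viability minus 3 SD, cut at about 48% in these data, passing the limit was not always enough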;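 further: 100% = mean luminescence of untreated wells and 0% = no signal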); conditions: H69AR lung tumor cells viability, ATP luminescence, 72 h; at 10 µM; stronger effect = lower value
# [6] = MRP1 drug-resistance reversers in H69AR cells – cell-based, doxorubicin co-treatment, pilot screen (AID 601;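 active means viability loss from added drug above about 55%, and viability with drug at most 40%, in both replicates, limit read from the data, passing the limit was not always enough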); conditions: CellTiter-Glo, 72 h, at 10 µM; for differential viability (reversal): stronger effect = higher value
# [7] = yeast transport mutant growth inhibition pilot in 384-well plates, post-Golgi transport modulator project (AID 636; in the data active means inhibition above about 31%); conditions: absorbance 615 nm, about 18 h, stronger effect = higher value
# [8] = growth suppression of yeast trafficking mutant, preliminary HTS, modulators of trafficking downstream of Golgi apparatus project, 1536-format plate, OD 615 nm (AID 637); conditions: yeast transport mutant growth, absorbance 615 nm, 18 h; stronger effect = higher value
# [9] = H69AR cells + 2 uM doxorubicin, measured here: viability with 2 uM doxorubicin, stronger effect = lower value
# [10] = H69AR cells, compound alone cytotoxicity
# Sequence of Receptor tyrosine-protein kinase erbB-2 (Homo sapiens) (P04626 whole entry, looked up): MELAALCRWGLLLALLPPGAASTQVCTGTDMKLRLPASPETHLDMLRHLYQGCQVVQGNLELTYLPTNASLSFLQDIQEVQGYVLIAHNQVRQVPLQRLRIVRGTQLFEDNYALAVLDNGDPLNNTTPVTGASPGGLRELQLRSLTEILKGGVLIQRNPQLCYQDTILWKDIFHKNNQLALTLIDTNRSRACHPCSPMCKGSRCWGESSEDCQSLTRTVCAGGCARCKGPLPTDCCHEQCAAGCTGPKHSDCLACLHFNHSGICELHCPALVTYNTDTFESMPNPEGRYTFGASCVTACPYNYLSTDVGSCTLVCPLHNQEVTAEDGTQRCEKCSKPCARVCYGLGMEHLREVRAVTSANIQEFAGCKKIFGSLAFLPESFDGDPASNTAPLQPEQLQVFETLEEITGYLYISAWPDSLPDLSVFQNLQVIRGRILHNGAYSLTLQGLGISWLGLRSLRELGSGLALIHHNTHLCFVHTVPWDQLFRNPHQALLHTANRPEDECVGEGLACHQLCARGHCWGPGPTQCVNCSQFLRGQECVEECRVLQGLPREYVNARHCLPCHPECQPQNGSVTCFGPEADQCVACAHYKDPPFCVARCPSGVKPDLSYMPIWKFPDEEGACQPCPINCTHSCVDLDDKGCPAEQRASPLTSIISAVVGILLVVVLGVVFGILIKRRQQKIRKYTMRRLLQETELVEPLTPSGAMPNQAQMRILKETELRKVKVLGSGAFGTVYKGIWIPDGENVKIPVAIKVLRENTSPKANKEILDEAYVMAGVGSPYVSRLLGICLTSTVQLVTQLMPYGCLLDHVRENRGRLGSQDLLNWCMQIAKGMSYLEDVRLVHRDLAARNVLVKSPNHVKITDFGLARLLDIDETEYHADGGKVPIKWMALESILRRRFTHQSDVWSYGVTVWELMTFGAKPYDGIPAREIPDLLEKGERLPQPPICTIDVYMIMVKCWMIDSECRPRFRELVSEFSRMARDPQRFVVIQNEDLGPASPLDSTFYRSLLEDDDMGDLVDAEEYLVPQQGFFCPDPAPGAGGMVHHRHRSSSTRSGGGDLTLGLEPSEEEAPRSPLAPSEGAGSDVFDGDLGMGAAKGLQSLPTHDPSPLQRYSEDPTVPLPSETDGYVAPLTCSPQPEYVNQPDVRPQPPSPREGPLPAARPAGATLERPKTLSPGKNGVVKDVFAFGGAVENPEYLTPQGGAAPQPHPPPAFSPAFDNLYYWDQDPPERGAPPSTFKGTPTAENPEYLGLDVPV
SMILES,viability [1] [%],Her2 level [2],viability [3],viability [4],viability [5],differential viability (reversal) ([6]; H69AR cells + 2 uM doxorubicin),"viability [6, 9] [%]","viability [6, 10] [%]",inhibition [7],inhibition [8]
CCCCC(=O)Nc1nn(CCC)c2nc3ccccc3cc12,94,92% (inactive),94% (inactive),92.5% (inactive),96.1% (inactive),-5.81% (inactive),102,96.1,-1.97% (inactive),6.23% (inactive)
CCOc1ccccc1NC(=O)C1CCCN(C(=O)NCc2ccccc2)C1 (stereo not given),102,89.5% (inactive),102% (inactive),96.8% (inactive),100% (inactive),3.45% (inactive),96.6,100,-2.13% (inactive),4.26% (inactive)
c1ccc(-c2cc3c(nn2)CCc2nonc2-3)cc1,98.5,102% (inactive),98.5% (inactive),117% (inactive),97.8% (inactive),-9.73% (inactive),108,97.8,0% (inactive),4.26% (inactive)
Cc1ccc(S(=O)(=O)N2C(=O)CCC2C(=O)Nc2ccc3c(c2)OCCO3)cc1 (stereo not given),109,96.5% (inactive),109% (inactive),93.6% (inactive),89.7% (inactive),-4.12% (inactive),93.8,89.7,-1.69% (inactive),-1.67% (inactive)
CC(=O)Nc1cccc(OCC(O)Cn2cnc3ccccc32)c1 (stereo not given),128,110% (inactive),128% (inactive),90% (inactive),97.9% (inactive),5.28% (inactive),92.7,97.9,-0.14% (inactive),7.14% (inactive)
CCn1c(=O)cc(OCC(=O)NCCCN2CC(C)CC(C)C2)c2ccccc21 (stereo not given),101,81% (inactive),101% (inactive),81.3% (inactive),74.7% (inactive),-0.8% (inactive),75.5,74.7,-7.24% (inactive),-2.55% (inactive)
CSc1nc2c(ccc3ccccc32)o1,114,83.5% (inactive),114% (inactive),92.4% (inactive),90.7% (inactive),2.83% (inactive),87.9,90.7,-1.32% (inactive),6.94% (inactive)
CCC(=O)Nc1ccc(F)c(Cl)c1,108,99% (inactive),108% (inactive),97.9% (inactive),94.7% (inactive),3.67% (inactive),91.1,94.7,-6.53% (inactive),3.71% (inactive)
Cc1cc(NC(=O)c2cnn3cccnc23)no1,101,108% (inactive),101% (inactive),97% (inactive),97.8% (inactive),4.21% (inactive),93.5,97.8,-0.92% (inactive),-5.65% (inactive)
Nc1sccc1C(=O)c1ccc(Cl)cc1,100,85% (inactive),100% (inactive),82.9% (inactive),90.2% (inactive),4.88% (inactive),85.3,90.2,0% (inactive),-4.17% (inactive)
CN(C)c1nc(Nc2ccc(Cl)cc2)nc(OCC#N)n1,105,80.5% (inactive),105% (inactive),63.2% (inactive),81.8% (inactive),-14.6% (inactive),96.3,81.8,-0.26% (inactive),11% (inactive)
COCCNC(=O)CN(C)S(=O)(=O)c1ccc2c(c1)OCCO2,107,102% (inactive),107% (inactive),104% (inactive),100% (inactive),12% (inactive),88.2,100,-4.8% (inactive),-2.26% (inactive)
COc1cccc(Nc2cc(C)nc3ccccc23)c1,77,83% (inactive),77% (inactive),85.4% (inactive),74.4% (inactive),-1.05% (inactive),75.4,74.4,-4.4% (inactive),1.11% (inactive)
CCC(c1nnnn1Cc1ccco1)N(CCc1ccccc1)Cc1cc2cccc(C)c2[nH]c1=O (stereo not given),105,77.5% (inactive),105% (inactive),69.2% (inactive),62.9% (inactive),-3.2% (inactive),66.1,62.9,-5% (inactive),-2.67% (inactive)
O=C(NCc1ccccc1)N1CCn2c(nc3ccccc32)C1,93.5,91.5% (inactive),93.5% (inactive),90.2% (inactive),92.9% (inactive),14.2% (inactive),78.7,92.9,-3.73% (inactive),1.15% (inactive)
COc1ccc(OCC(=O)N2CCN(C(=O)Cc3ccccc3)CC2)cc1,90,96% (inactive),90% (inactive),101% (inactive),84.6% (inactive),-12.1% (inactive),96.7,84.6,0% (inactive),23.2% (inactive)

SMILES,viability [1] [%],Her2 level [2],viability [3],viability [4],viability [5],differential viability (reversal) ([6]; H69AR cells + 2 uM doxorubicin),"viability [6, 9] [%]","viability [6, 10] [%]",inhibition [7],inhibition [8]
O=C(NCC(c1cccnc1)N1CCN(c2ccc(F)cc2)CC1)c1ccc(F)cc1 (stereo not given),90,86.5% (inactive),90% (inactive),103% (inactive),92.7% (inactive),1.7% (inactive),91,92.7,-3.11% (inactive),8.25% (inactive)
COc1ccc(N2C(=O)CC(NC3CC3)C2=O)cc1 (stereo not given),100,89.5% (inactive),100% (inactive),94.7% (inactive),91.2% (inactive),0.64% (inactive),90.5,91.2,-3.82% (inactive),-6% (inactive)
Cc1oc(-c2ccc(Cl)cc2)nc1CS(=O)CC(=O)NCCCN(C)C1CCCCC1 (stereo not given),91.5,101% (inactive),91.5% (inactive),66.3% (inactive),87.1% (inactive),10.8% (inactive),76.3,87.1,-2.99% (inactive),5.56% (inactive)
CCc1ccc2c(CN(CC)Cc3nc4ccccc4c(=O)[nH]3)cc(=O)oc2c1,86,73.5% (inactive),86% (inactive),75.4% (inactive),67.9% (inactive),36.3% (inactive),31.7,67.9,-1.32% (inactive),-7.27% (inactive)
COc1ccccc1C1/C(=C(\O)c2c(C)nc3c(C)cccn23)C(=O)C(=O)N1CCCN(C)C (stereo not given),102,79.5% (inactive),102% (inactive),85.3% (inactive),102% (inactive),12.5% (inactive),89.2,102,-7.43% (inactive),5.67% (inactive)
CCOC(=O)c1cccc(NC(=O)CS(=O)(=O)Cc2nc(-c3cccc(OC)c3)oc2C)c1,99.5,79% (inactive),99.5% (inactive),95.2% (inactive),85.3% (inactive),-7.47% (inactive),92.8,85.3,-7.87% (inactive),-6.61% (inactive)
CCCCN(Cc1cc2cc(OC)ccc2[nH]c1=O)C(=O)COc1ccccc1,73,79% (inactive),73% (inactive),108% (inactive),93.6% (inactive),-4.48% (inactive),98.1,93.6,-0.13% (inactive),0.82% (inactive)
O=C(O)c1cc(Cl)c(Cl)cc1C(=O)N1CCCC1,97.5,100% (inactive),97.5% (inactive),87.2% (inactive),98.7% (inactive),-2.26% (inactive),101,98.7,-1.79% (inactive),-1.17% (inactive)
CCC(Oc1ccc2ccccc2c1)C(=O)O (stereo not given),89.5,98.5% (inactive),89.5% (inactive),85.6% (inactive),80.1% (inactive),-1.54% (inactive),81.6,80.1,-3.33% (inactive),1.15% (inactive)
CCCCCOC(=O)C1=C(C)N(C)C(=O)NC1c1cc(Br)c(O)c(OC)c1 (stereo not given),114,106% (inactive),114% (inactive),72.7% (inactive),83.2% (inactive),-3.32% (inactive),86.5,83.2,-7.14% (inactive),-7.62% (inactive)
CCOc1cc(NC(=O)c2ccco2)c(OCC)cc1NC(=O)Cc1cccc(OC)c1,107,99.5% (inactive),107% (inactive),61.2% (inactive),86.7% (inactive),-0.055% (inactive),86.7,86.7,0.68% (inactive),-6.39% (inactive)
c1ccc(Cn2nnc3c(N4CCC5(CC4)OCCO5)ncnc32)cc1,105,92.5% (inactive),105% (inactive),103% (inactive),90.7% (inactive),-8.68% (inactive),99.3,90.7,-1.05% (inactive),4.03% (inactive)
COc1ccc(C2=NOC(C(=O)NCCCN3CCOCC3)C2)cc1 (stereo not given),109,100% (inactive),109% (inactive),116% (inactive),87.3% (inactive),1.06% (inactive),86.2,87.3,-6.71% (inactive),9.34% (inactive)
CC1CCC2C(C1)c1sc(=O)[nH]c1SC2(C)C (stereo not given),85,111% (inactive),85% (inactive),60.5% (inactive),106% (inactive),2.79% (inactive),103,106,0.9% (inactive),13.2% (inactive)
Cc1cc(C)c2nc(N)sc2c1,95.5,108% (inactive),95.5% (inactive),105% (inactive),103% (inactive),16.9% (inactive),85.8,103,-6.62% (inactive),-3.33% (inactive)
COc1cc2c(c(OC)c1)C(c1ccncc1)CC(=O)N2 (stereo not given),89,96.5% (inactive),89% (inactive),91.7% (inactive),111% (inactive),21.4% (inactive),89.8,111,1.73% (inactive),-5.57% (inactive)
